Published values gathered from unrelated publications.
Lines come from different studies, so protocols differ. ≈ marks a conversion by molar mass, not a printed value.

NC(=O)C1CCCN1C(=O)Nc1ccccc1/N=c1\cc(-c2ccc3c(c2)OCCO3)oc2cc(F)ccc12 (stereo not drawn)  inhibition (HCT-116; cell growth or viability, CCK-8; 1 µM): 13.6%
CCOc1ccc(Nc2c3c(nc4ccccc24)CCC3)cc1  IC50 (Leishmania infantum; parasite growth, MTT; promastigote): 640 nM
O=C1OC[C@H]2OC(O)[C@H](O)[C@@H](O)[C@@H]2OC(=O)c2cc(O)c(O)c(O)c2-c2c(O)c(O)c3oc(=O)c4c(c(O)c(O)c5oc(=O)c2c3c54)-c2c1cc(O)c(O)c2O (mixture of isomers)  inhibition zone (Streptococcus mutans; microbial growth, disc diffusion; 500 µg/disc): 15 mm
NCCCC(=O)Nc1ccccc1/N=c1\cc(-c2ccc3c(c2)OCO3)oc2ccccc12  inhibition (HCT-116; cell growth or viability, CCK-8; 1 µM): 6.97%
C[C@@H]1O[C@@H](OC[C@H]2O[C@@H](Oc3c(-c4ccc(O)c(O)c4)oc4cc(O)cc(O)c4c3=O)[C@H](O)[C@@H](O)[C@@H]2O)[C@H](O)[C@H](O)[C@H]1O  MBC (Streptococcus mutans; microbial killing, broth dilution): 400 µg/mL (≈ 655 µM)
C[C@H](N)C(=O)Nc1ccccc1/N=c1\cc(-c2ccc3c(c2)OCCO3)oc2cc(F)ccc12  inhibition (HCT-116; cell growth or viability, CCK-8; 1 µM): 5.4%
c1ccc(Oc2ccc(Nc3c4c(nc5ccccc35)CCC4)cc2)cc1  IC50 (Leishmania infantum; parasite growth, MTT; promastigote): 530 nM
NCC(=O)Nc1ccccc1/N=c1\cc(-c2ccc3c(c2)OCO3)oc2ccccc12  inhibition (HCT-116; cell growth or viability, CCK-8; 1 µM): 4.94%
Cc1nc(Nc2ncc(C(=O)Nc3c(C)cccc3Cl)s2)cc(N2CC[C@H](O)C2)n1  inhibition (JVM13; cell growth or viability, ATP luminescence; 10 µM, 72 h): 32%
Oc1cc(O)c2c(c1)O[C@H](c1cc(O)c(O)c(O)c1)[C@@H](O)C2  MBC (Streptococcus mutans; microbial killing, broth dilution): 400 µg/mL (≈ 1310 µM)
COc1ccc(NC(=O)Nc2ccc(-c3cn(Cc4ccc(Cl)cc4)nn3)cc2)cc1  viability (PC-9; cell growth or viability, CCK-8; 50 µM, 72 h): 87.3%
O=c1oc2c(O)c(O)cc3c(=O)oc4c(O)c(O)cc1c4c23  MBC (Streptococcus mutans; microbial killing, broth dilution): 200 µg/mL (≈ 662 µM)
NCCC(=O)Nc1ccccc1/N=c1\cc(-c2ccc3oc(N)nc3c2)oc2ccccc12  inhibition (HCT-116; cell growth or viability, CCK-8; 1 µM): 42.7%
C[C@@H]1[C@H](O)[C@@H](C)/C=C/C=C/C=C/C=C/C=C/C=C/C=C/[C@H](O[C@@H]2O[C@H](C)[C@@H](O)[C@H](N)[C@@H]2O)C[C@@H]2O[C@](O)(C[C@@H](O)C[C@@H](O)[C@H](O)CC[C@@H](O)C[C@@H](O)CC(=O)O[C@H]1C)C[C@H](O)[C@H]2C(=O)O  EC50 (Leishmania infantum; parasite growth, MTT; promastigote): 1500 nM
CC1(C)S[C@@H]2[C@H](NC(=O)[C@H](N)c3ccccc3)C(=O)N2[C@H]1C(=O)O  MIC90 (Streptococcus pyogenes; microbial growth; clinical isolate): 0.5 µg/mL (≈ 1.43 µM)
O=C(O[C@@H]1O[C@@H]2COC(=O)c3cc(O)c(O)c(O)c3-c3c(cc(O)c(O)c3O)C(=O)O[C@H]([C@H]1O)[C@@H]2O)c1cc(O)c(O)c(O)c1  MIC (Streptococcus mutans; microbial growth, broth dilution; 24 h): 200 µg/mL (≈ 315 µM)
CC(=O)NC[C@H]1CN(c2ccc(N3CCOCC3)c(F)c2)C(=O)O1  MIC90 (Streptococcus pyogenes; microbial growth; clinical isolate): 2 µg/mL (≈ 5.93 µM)
C[C@H](Nc1ccc2c(c1)OCCn1cc(N3C(=O)OC[C@H]3C(F)F)nc1-2)C(N)=O  EC50 (KYSE-510; cell growth or viability, ATP luminescence; 5 days): 87.8 nM
